Measured values published in ChEMBL document CHEMBL4513216, “Probing the Open Global Health Chemical Diversity Library for Multistage-Active Starting Points for Next-Generation Antimalarials” (ACS Infect Dis, 2020).

Assay: Toxicity liver stage against HepG2, at 10uM
Format: cell-based
Parameters: test concentration 10 uM, cell line HepG2-A16-CD81EGFP
Conditions: human, HepG2-A16-CD81EGFP cells; read-out: INHIBITION
Outline: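 Uninfected HepG2-A16-CD81EGFP cells, 3 × 10^3 per well, 1536-well, plated on prespotted compound at 10 μM final, parasite-free screening media added to match infected plates; puromycin 10 μM positive, DMSO 0.5% negative; run in parallel with 48 h PbLuc assay at 37 °C, 5% CO2; viability by CellTiter-Glo luminescence, normalized to controls.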

| Compound | cytotoxicity at 10 µM [%] |
| --- | --- |
| CN1CC=C(c2noc(CCC(=O)N3CCCC3)n2)CC1 | 4.87 |
| COc1ccc(NC(=O)N2CCCC2c2ccco2)c(OC)c1 (stereo unspecified) | 10.8 |
| Nc1nc2c(c3c1C(=O)NC3=O)CCC2 | -4.21 |
| CCOC(=O)c1nc(COc2c(C)occc2=O)no1 | 3.79 |
| Cn1c(C(=O)Nc2nc[nH]n2)cc2ccccc21 | 1.24 |
| COCC(C)(O)CNC(=O)Nc1cccc(OC)c1OC (stereo unspecified) | -2.75 |
| N#Cc1ccccc1NC(=O)C1CN(C(=O)c2ccc3c(c2)OCO3)C1 | -8.64 |
| O=S1(=O)N=C(SCc2ccc(Cl)cc2)Nc2ccc(F)cc21 | 27.6 |
| CCCNC(=O)c1cc2c([nH]c1=O)CC(c1cccs1)CC2=O (stereo unspecified) | 50.9 |
| Cc1nc(NC2CCCC2)c2c(n1)c(C)nn2C | 14.1 |
| CCn1nc(C)c(CNC(=O)c2nnc3ccc(OC)cc3n2)c1C | 6.58 |
| Cc1nn(C)c2cnn(CCCNS(=O)(=O)Cc3ccccc3)c12 | 0.999 |
| CC(=O)N1CCC(c2cncc(N3CCOCC3)n2)CC1 | 3.66 |
| O=C1CCC[C@]2(CN(S(=O)(=O)N3CCOCC3)C[C@H]2c2cccnc2)N1 | -0.701 |
| CC(=O)N1CCC(c2cncc(Oc3ccccc3)n2)CC1 | 6.05 |
| NCCn1nc(C2CCN(C(=O)CC3CCCCC3)C2)c2nccnc21 (stereo unspecified) | -0.645 |
| Cc1nc2n(n1)CC(Nc1ncnc3c1CCC3)CC2 (stereo unspecified) | -44.1 |
| CC(C#N)CN(C)Cc1c(Cl)ccc2cccnc12 (stereo unspecified) | -39 |
| CC(=O)NC(Cc1c[nH]c2cc(F)ccc12)C(=O)Nc1cnn(C)c1 (stereo unspecified) | 13.9 |
| CC(C)n1nnnc1-c1ccc(NC(=O)CC(F)(F)F)cc1F | 6.62 |
| Cc1noc(C)c1S(=O)(=O)N(CC(N)=O)CC(C)C | -6.46 |

| Compound | cytotoxicity at 10 µM [%] |
| --- | --- |
| CCOCC(=O)NCC1(NC(C)c2ccccc2)CCOCC1 (stereo unspecified) | -8.01 |
| O=C(NCCSCc1cccs1)C1CCCN(C(=O)N2CCCC2)C1 (stereo unspecified) | -13.6 |
| CNC(=O)NC(=O)CCSc1ccccc1Cl | -5.13 |
| Cc1nnc(N2CCNCC2)c(C(N)=O)c1C | 3.52 |
| CCOc1cccc(NC(=O)Cc2cccc(O)c2)n1 | -0.116 |
| COC(=O)C(NC(=O)COC1CCCCC1)c1ccccc1 (stereo unspecified) | -21.4 |
| CC(c1ccc(F)c(F)c1)N(C)CCS(=O)(=O)CCC(N)=O (stereo unspecified) | -52.2 |
| CC(C)C1CN(C(=O)c2ccc(N3CCCC3)nc2)CCS1 (stereo unspecified) | -4.81 |
| Cc1cc(C(=O)N2CCn3cc(CN(C)C)nc3C2)no1 | -80.5 |
| CC1=N[C@@]2(CC[C@@H]3CN(S(=O)(=O)C4CC4)C[C@@H]32)C(=O)N1CC(C)C | -76.8 |
| O=C1CC(c2ccncc2)C2(CCN(C(=O)c3ccnnc3)CC2)N1 (stereo unspecified) | -80.4 |
| Cc1noc([C@@H]2CCO[C@@H]3CCN(Cc4nccs4)C[C@@H]32)n1 | -75.8 |
| COCC(=O)N1CC[C@@H](N2CCN(C)CC2)[C@@H]1Cc1ccccc1 | -66.1 |
| Cn1cccc1C(=O)N1CC[C@H]2C[C@@H](c3ccncn3)O[C@@H]2C1 | 0.77 |
| COCC1CN(C(=O)c2cccn2C)Cc2nccn2C1 (stereo unspecified) | 6.92 |
| Fc1cnc(N2CCOCC3(CCCN(c4nncs4)C3)C2)nc1 (stereo unspecified) | 2.01 |
| Cc1cc(CN(C)C(=O)c2cc(COc3ccccc3)[nH]n2)n[nH]1 | 5.76 |
| CC(C)CN1CC(c2nc(-c3cccc(F)c3)c[nH]2)CC1=O (stereo unspecified) | 4.52 |
| CC(C)(C)NC(=O)[C@@H]1Cc2ccccc2CN1Cc1cccs1 | -2.14 |
| COc1cc(NCCCSc2nnc(C)s2)ncn1 | 20.6 |
| Cc1ccc(NC2(C(=O)N3CCn4cncc4C3)CCCCC2)cc1C | 8.47 |

| Compound | cytotoxicity at 10 µM [%] |
| --- | --- |
| CCc1ccc2nc(NCCCN(CCO)CCO)cc(C)c2c1 | -13.3 |
| CCN(C(C)=O)C1CCN(c2nccc(C3CCCC3)n2)C1 (stereo unspecified) | -5.35 |
| Cn1cccc1C(=O)N1CC[C@@]2(O)CCN(S(C)(=O)=O)C[C@H]2C1 | -10.7 |
| OCC1(O)CCN(Cc2ccc(C3CCCCO3)o2)CC1 (stereo unspecified) | -5.95 |
| CN1CCN(Cc2noc(CC3CCc4ccccc43)n2)CC1 (stereo unspecified) | -20.1 |
| Cc1n[nH]c(C)c1CCc1ccc(S(C)(=O)=O)cc1 | 6.29 |
| CCNc1ncc(C(=O)N2CCOC(CCCc3ccccc3)C2)cn1 (stereo unspecified) | 79.2 |
| Cc1ccc(F)c(NC(=O)CCC(=O)N(C)Cc2cc(C3CC3)[nH]n2)c1 | 7.28 |
| CC(C)CN1C(=O)CC[C@H]2CN(Cc3ncc[nH]3)CC[C@H]21 | -3.25 |
| Cc1ccc2c(c1)cc(CN1CC[C@](C)(O)[C@H](C)C1)n2C | 0.379 |
| CCCN1CCCC1c1ccc(C(=O)N2CCOCC2)s1 (stereo unspecified) | -146 |
| NCC1CN(c2nc(-c3ccccc3)nc3c2CCNCC3)CCO1 (stereo unspecified) | -14.9 |
| CCNC(=O)[C@@H]1C[C@@H](NC(=O)Cc2ccccn2)CN1CCCSC | -6.72 |
| CCc1nc(C2CCCN(C(=O)c3ccccc3Cl)C2)no1 (stereo unspecified) | -5.43 |
| CCn1ncc2c1CCCC2NCc1ccc(OC)cc1OC (stereo unspecified) | -2.06 |
| Cc1nccn1C1CCCN(C(=O)c2cc3c(F)cccc3[nH]2)C1 (stereo unspecified) | 5.32 |
| COCc1nc(CN(CC(N)=O)C(C)C)cs1 | -8.39 |
| O=C(CN1CCCC(Cn2cncn2)C1)NCCc1cccs1 (stereo unspecified) | -17.6 |
| CCc1nc(CN2CCN(CC(O)c3ccccc3)CC2)no1 (stereo unspecified) | -15.3 |
| Cc1cccc(C(=O)NCc2ccc(S(N)(=O)=O)cc2)n1 | -4.25 |
| c1ccc(OCc2ccncc2)c(CNC2CCc3ncnn3C2)c1 (stereo unspecified) | -2.35 |

| Compound | cytotoxicity at 10 µM [%] |
| --- | --- |
| c1ccc(-c2nccc(CNCC3CCCN3c3cccnn3)n2)cc1 (stereo unspecified) | -1.17 |
| CCOc1ccnc(N2CCN(C(=O)c3cc(Cl)c[nH]3)CC2)n1 | -9.29 |
| CC(C)c1nnc2n1CCN(C(=O)c1ccnc(N(C)C)c1)C2 | 3.06 |
| Cc1ncccc1CNCC1CCN(CC(O)c2ccccc2)CC1 (stereo unspecified) | -6.76 |
| Cc1ccc(NC2CCN(C(=O)CN(C)C3CC3)CC2)nn1 | 4.64 |
| Cc1ccc(C#N)cc1NC(=O)NC1CCCN(c2ncccn2)C1 (stereo unspecified) | -10.2 |
| CN(CC1CN(Cc2cn3ccsc3n2)CCO1)c1cccnn1 (stereo unspecified) | 4.55 |
| CNC(=O)C1CN(c2ccc(F)cc2)CCN1 (stereo unspecified) | 7.9 |
| CCn1nc(C)c(CN(CCCOC)Cc2ccccn2)c1C | 5.23 |
| Cc1ccc(=O)n(CC2(O)CCN(Cc3cc(C)c(O)c(C)c3)CC2)n1 | 1.7 |
| Cn1cc(CNC2CCc3c(ccc(=O)n3Cc3ccncc3)C2)cn1 (stereo unspecified) | -102 |
| CN(Cc1ccco1)[C@@H]1CN(C(=O)c2ccnnc2)[C@@H]2CCCO[C@H]12 | -7.93 |
| COCCN(C)C[C@@H]1CCC[C@@H]2CN(c3cc(OC)ncn3)C[C@@H]21 | 1.75 |
| COc1ccc(S(=O)(=O)N2CCN(C)c3ncccc3C2)cc1 | -110 |
| Cn1cc(C(=O)N2CC[C@@H]3[C@@H]2CCN3Cc2cccc(C#N)c2)cn1 | -71.3 |
| CCN(CC)c1ncnc2c1CCN(CC1CCOCC1)CC2 | -81.5 |
| CCN1C[C@H]2[C@@H](C1)N(S(=O)(=O)c1ccccc1)CC[C@H]2OC | -75.3 |
| Cc1ccc(-c2cc(C3=NC(=CN4CCN(C)CC4)NO3)[nH]n2)cc1 | -10.5 |
